{"source": "paper PMC4928098", "about": "(NeuroImage, 2016)", "key": {"P-gp (ABCB1)": {"target": "P-gp (ABCB1) (Homo sapiens, UniProt P08183)", "sequence (P08183 whole entry)": "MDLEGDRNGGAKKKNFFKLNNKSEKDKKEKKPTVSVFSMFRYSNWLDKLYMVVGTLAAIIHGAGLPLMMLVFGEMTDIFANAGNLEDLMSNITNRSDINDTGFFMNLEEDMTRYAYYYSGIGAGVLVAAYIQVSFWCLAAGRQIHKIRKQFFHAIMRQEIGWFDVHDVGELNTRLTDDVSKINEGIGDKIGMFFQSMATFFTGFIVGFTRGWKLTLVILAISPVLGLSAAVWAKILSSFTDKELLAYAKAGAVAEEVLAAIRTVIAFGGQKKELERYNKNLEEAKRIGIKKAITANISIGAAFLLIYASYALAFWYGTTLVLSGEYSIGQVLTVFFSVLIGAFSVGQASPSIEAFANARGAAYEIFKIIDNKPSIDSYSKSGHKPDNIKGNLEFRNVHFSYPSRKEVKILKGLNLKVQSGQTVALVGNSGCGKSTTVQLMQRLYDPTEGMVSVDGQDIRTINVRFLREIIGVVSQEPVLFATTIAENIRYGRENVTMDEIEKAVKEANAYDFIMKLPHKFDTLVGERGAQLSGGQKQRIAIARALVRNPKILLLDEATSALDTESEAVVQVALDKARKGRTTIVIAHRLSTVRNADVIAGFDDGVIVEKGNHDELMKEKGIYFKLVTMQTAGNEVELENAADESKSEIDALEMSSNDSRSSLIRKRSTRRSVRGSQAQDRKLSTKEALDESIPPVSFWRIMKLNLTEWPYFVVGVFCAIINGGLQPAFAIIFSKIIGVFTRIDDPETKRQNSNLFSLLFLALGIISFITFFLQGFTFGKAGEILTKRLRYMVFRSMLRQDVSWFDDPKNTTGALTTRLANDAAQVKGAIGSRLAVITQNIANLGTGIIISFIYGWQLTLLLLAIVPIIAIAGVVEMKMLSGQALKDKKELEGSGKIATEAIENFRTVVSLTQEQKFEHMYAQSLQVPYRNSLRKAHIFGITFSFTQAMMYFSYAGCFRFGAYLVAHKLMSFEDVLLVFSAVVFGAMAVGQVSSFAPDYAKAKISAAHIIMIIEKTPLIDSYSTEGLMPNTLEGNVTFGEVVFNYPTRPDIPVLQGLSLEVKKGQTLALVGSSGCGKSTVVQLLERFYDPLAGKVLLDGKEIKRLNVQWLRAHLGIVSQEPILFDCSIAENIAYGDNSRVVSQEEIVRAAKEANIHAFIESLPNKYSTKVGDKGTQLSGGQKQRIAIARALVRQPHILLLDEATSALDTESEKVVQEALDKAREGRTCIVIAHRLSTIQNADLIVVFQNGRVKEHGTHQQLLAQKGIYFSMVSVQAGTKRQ", "format": "cell-based", "settings": "for Percent Inhibition (%) of the fluorescent substrate: P-gp, rhodamine-123 efflux, human cancer cells", "in_short": "(§1)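 Human cancer cells overexpressing a transporter, plus parental cells, were analysed by flow cytometry for efflux of a fluorescent probe: rhodamine-123 for P-gp, mitoxantrone for BCRP, calcein-AM for MRP1. Conditions were untreated parental cells, expressing cells with a transporter-specific inhibitor, expressing cells with test compound at 20 or 50 µM, and untreated expressing cells. Fluorescence was recorded on 10,000 cells and expressed as percent inhibition.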"}, "BCRP (ABCG2)": {"target": "T1, BCRP (ABCG2) (Homo sapiens, UniProt Q9UNQ0)", "T1 sequence (Q9UNQ0 1-655)": "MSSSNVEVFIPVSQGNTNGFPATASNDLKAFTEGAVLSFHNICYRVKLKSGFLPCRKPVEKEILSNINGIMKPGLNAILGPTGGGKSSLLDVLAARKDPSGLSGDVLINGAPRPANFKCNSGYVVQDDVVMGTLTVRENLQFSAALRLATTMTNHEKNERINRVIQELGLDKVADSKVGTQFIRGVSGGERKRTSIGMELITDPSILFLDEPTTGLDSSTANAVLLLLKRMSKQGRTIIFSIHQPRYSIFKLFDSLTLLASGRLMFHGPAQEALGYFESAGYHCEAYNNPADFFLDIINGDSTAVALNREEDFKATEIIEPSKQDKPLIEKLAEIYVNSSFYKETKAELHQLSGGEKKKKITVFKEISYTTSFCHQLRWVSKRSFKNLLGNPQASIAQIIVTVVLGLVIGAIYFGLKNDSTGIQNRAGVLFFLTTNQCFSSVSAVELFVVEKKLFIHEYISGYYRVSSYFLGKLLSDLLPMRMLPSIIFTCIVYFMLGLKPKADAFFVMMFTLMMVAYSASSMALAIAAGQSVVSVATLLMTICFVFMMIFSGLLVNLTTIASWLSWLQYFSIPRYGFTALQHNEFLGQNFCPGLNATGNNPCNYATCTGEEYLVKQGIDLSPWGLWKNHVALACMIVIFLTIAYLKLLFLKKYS", "format": "cell-based", "settings": "for Percent Inhibition (%) of the fluorescent substrate: BCRP, mitoxantrone efflux, human cancer cells", "in_short": "as §1"}, "MRP1 (ABCC1)": {"target": "MRP1 (ABCC1) (Homo sapiens, UniProt P33527)", "sequence (P33527 whole entry)": "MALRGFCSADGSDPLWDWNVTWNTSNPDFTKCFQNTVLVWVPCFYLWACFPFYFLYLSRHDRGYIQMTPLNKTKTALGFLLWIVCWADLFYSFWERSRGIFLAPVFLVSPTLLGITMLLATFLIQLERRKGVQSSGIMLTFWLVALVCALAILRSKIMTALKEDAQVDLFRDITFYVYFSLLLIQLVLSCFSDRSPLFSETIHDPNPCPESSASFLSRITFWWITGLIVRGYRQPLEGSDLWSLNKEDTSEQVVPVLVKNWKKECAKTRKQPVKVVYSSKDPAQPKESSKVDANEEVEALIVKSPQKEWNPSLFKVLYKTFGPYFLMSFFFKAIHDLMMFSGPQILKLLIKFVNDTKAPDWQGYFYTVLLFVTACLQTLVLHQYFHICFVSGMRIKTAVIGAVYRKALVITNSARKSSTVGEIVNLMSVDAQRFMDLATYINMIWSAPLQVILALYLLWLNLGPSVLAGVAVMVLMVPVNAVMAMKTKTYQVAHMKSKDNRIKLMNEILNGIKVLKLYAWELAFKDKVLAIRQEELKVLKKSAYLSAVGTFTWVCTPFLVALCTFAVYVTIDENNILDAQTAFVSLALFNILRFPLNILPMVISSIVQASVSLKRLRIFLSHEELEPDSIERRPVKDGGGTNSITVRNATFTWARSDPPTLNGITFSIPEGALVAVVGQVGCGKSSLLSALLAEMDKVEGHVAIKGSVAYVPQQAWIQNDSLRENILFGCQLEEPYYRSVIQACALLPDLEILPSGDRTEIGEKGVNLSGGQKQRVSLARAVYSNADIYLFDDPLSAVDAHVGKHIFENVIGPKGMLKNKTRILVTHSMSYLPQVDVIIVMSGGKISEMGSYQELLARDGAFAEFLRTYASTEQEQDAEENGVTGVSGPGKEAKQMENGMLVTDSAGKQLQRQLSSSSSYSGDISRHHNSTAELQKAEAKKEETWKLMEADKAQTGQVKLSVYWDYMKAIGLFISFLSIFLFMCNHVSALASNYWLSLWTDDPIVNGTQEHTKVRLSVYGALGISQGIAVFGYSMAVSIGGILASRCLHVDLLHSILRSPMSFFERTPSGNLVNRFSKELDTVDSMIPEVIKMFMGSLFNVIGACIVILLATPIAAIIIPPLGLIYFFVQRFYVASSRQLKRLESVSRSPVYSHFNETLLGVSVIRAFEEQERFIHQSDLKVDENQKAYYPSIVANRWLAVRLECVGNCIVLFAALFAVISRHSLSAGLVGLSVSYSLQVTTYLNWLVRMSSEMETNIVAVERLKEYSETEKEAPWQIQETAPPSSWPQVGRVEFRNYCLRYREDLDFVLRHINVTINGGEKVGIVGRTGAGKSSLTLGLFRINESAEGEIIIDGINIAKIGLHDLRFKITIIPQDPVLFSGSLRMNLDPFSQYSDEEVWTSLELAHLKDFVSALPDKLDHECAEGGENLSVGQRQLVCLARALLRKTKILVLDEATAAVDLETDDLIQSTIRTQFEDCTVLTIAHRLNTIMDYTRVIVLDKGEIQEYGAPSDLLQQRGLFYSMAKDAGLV", "format": "cell-based", "settings": "for Percent Inhibition (%) of the fluorescent substrate: Mrp1, calcein-AM efflux, human cancer cells", "in_short": "as §1"}, "[1]": {"settings": "humans, ref Ryu et al., 2007, cited from earlier work"}, "P-gp [2]": {"target": "P-gp (Mus musculus, UniProt P21447)", "assay": "Ex vivo brain to plasma ratio of parent radioligand in P-gp knockout mice", "settings": "P-gp KO mice, 30 min after iv injection, n=3", "in_short": "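Wild-type, P-gp KO, BCRP KO and P-gp/BCRP KO mice (n=3 per group, 25.3 ± 1.2 g) were anesthetised with 1.5% isoflurane in oxygen. Radioligand (166 ± 49 µCi; 826 ± 205 mCi/µmol) was given iv via tail-vein cannula. At 30 min, blood was taken by cardiac puncture and brain excised. Parent was quantified by reversed-phase radio-HPLC with γ-counting. Brain/plasma parent ratios were compared across groups (mean ± SEM).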"}, "P-gp [3]": {"target": "P-gp (Homo sapiens, UniProt P08183)", "sequence (P08183 whole entry, the tested form may be a part)": "as the sequence (P08183 whole entry) above", "assay": "Human PET imaging at baseline and during tariquidar infusion", "format": "in vivo", "in_short": "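Radioligand was given as a 376 ± 8 MBq bolus, followed by a 2-h dynamic PET with arterial sampling and HPLC metabolite separation. VT came from a three-tissue model including the acid metabolite, in six central regions. Paired one-tailed t-test.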"}, "P-gp [4]": {"test_system": "P-gp", "settings": "rats pretreated with tariquidar; ref Choi et al., 2016; cited from earlier work"}}, "note": "Where two headings read alike, the source gives them in different places."}
{"smiles": "COc1ccccc1N1CCN(CCN(C(=O)C2CCC(F)CC2)c2ccccn2)CC1", "note": "(stereo not shown) [FCWAY]", "values": [{"measurement": "Percent Inhibition (%) of the fluorescent substrate", "setting": "P-gp (ABCB1); 20 uM", "value": 0.8, "unit": "%"}, {"measurement": "Percent Inhibition (%) of the fluorescent substrate", "setting": "P-gp (ABCB1); 50 uM", "value": 4.0, "unit": "%"}, {"measurement": "Substrate status for transporter (in vitro substrate inhibition)", "setting": "P-gp (ABCB1); P-gp overexpressing human cancer cells", "value": "weak substrate"}, {"measurement": "Percent Inhibition (%) of the fluorescent substrate", "setting": "BCRP (ABCG2); 20 uM", "value": 6.8, "unit": "%"}, {"measurement": "Percent Inhibition (%) of the fluorescent substrate", "setting": "BCRP (ABCG2); 50 uM", "value": 8.6, "unit": "%"}, {"measurement": "Substrate status for transporter (in vitro substrate inhibition)", "setting": "BCRP (ABCG2); BCRP overexpressing human cancer cells", "value": "weak substrate"}, {"measurement": "Percent Inhibition (%) of the fluorescent substrate", "setting": "MRP1 (ABCC1); 20 uM", "value": 3.1, "unit": "%"}, {"measurement": "Percent Inhibition (%) of the fluorescent substrate", "setting": "MRP1 (ABCC1); 50 uM", "value": 5.4, "unit": "%"}, {"measurement": "Substrate status for transporter (in vitro substrate inhibition)", "setting": "MRP1 (ABCC1); MRP1 overexpressing human cancer cells", "value": "weak substrate"}]}
{"smiles": "COc1ccccc1N1CCN(CCN(C(=O)c2ccc(F)cc2)c2ccccn2)CC1", "note": "[MPPF, reference compound]", "values": [{"measurement": "Percent Inhibition (%) of the fluorescent substrate", "setting": "MRP1 (ABCC1); 20 uM", "value": 13.1, "unit": "%"}, {"measurement": "Percent Inhibition (%) of the fluorescent substrate", "setting": "MRP1 (ABCC1); 50 uM", "value": 19.9, "unit": "%"}]}
{"smiles": "COc1ccccc1N1CCN(CCN(C(=O)C2CCC([18F])CC2)c2ccccn2)CC1", "note": "(stereo not shown) [^18F-FCWAY]", "values": [{"measurement": "Time of peak uptake in brain", "setting": "[1]; with disulfiram administration", "value": "five to seven"}, {"measurement": "Time of peak in brain after injection", "setting": "[1]; without disulfiram", "value": "one to three"}, {"measurement": "Brain uptake (brain to plasma ratio) in comparison to wild type mice", "setting": "P-gp [2]", "value": "increased"}, {"measurement": "Peak brain radioactivity uptake", "setting": "P-gp [3]; baseline, after bolus injection, healthy subjects", "value": "around 3 SUV"}, {"measurement": "Change of non-displaceable binding potential (BPND) after tariquidar", "setting": "P-gp [3]; i.v. tariquidar treatment, n=8", "value": "changed insignificantly"}, {"measurement": "Increase in mean distribution volume (VT) with tariquidar treatment", "setting": "P-gp [3]; tariquidar 2 or 4 mg/kg iv infusion, six brain regions, n=8", "value": "60–100%"}]}
{"smiles": "O=C(O)[C@H]1CC[C@H]([18F])CC1", "note": "[^18F-FC]", "values": [{"measurement": "Estimated concentration in brain as percent of that of the parent radioligand", "setting": "P-gp [3]; during most of the scan, radiometabolite", "value": "2–3%"}, {"measurement": "Concentration in brain compared to the total radioactivity", "setting": "P-gp [3]; estimated by compartmental modeling, radiometabolite", "value": "~ 5%"}]}
{"smiles": "COc1ccccc1N1CCN(CCN(C(=O)C2CCC(C[18F])CC2)c2ccccn2)CC1", "note": "(stereo not shown) [^18F-Mefway]", "values": [{"measurement": "Increase of brain uptake after tariquidar pretreatment", "setting": "P-gp [4]", "value": 1.6, "unit": "fold"}]}
{"smiles": "CNC(=O)C(CCN1CCC(O)(c2ccc(Cl)cc2)CC1)(c1ccccc1)c1ccccc1", "note": "[dLop, desmethyl-loperamide, reference compound]", "values": [{"measurement": "Percent Inhibition (%) of the fluorescent substrate", "setting": "P-gp (ABCB1); 20 uM", "value": 10.0, "unit": "%"}, {"measurement": "Percent Inhibition (%) of the fluorescent substrate", "setting": "P-gp (ABCB1); 50 uM", "value": 25.0, "unit": "%"}]}
